The values below come from ChEMBL document CHEMBL4732180, “Discovery of novel positive allosteric modulators of the α7 nicotinic acetylcholine receptor: Scaffold hopping approach” (Eur J Med Chem, 2021).

The nature of data set [1]: Lipophilicity, logP of compound. Format: physicochemical. To be noted: octanol/water.
A short description of data set [2]: Intrinsic clearance in rat liver microsome at 1 to […] up to 40 mins. It counts as ADME. To be noted: liver microsomes, dose 1-2.5 µM, read-out: CLH. For orientation: Liver microsomes are a subcellular fraction often used to study metabolism.
The nature of data set [3]: Apparent permeability across apical to basolateral side in vinblastine-treated human Caco2 cells at 10 uM after 180 mins by HPLC or UHPLC-MS/MS analysis. Format: ADME. To be noted: Caco-2. Put shortly: (§1)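 Vinblastine-selected Caco-2 (VB-Caco-2) monolayers with high P-gp expression. Compound at 1 or 10 µM, measured apical-to-basolateral and basolateral-to-apical in HBSS with 25 mM HEPES. pH 7.4 on both sides, 37 °C, 120 rpm shaking, up to 180 min with compound-specific duration. Quantified by HPLC or UHPLC-MS/MS; PDR = Papp B-A / Papp A-B.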
A general note: Passage across Caco-2 layers is used to estimate intestinal permeability.

Data set [4] is described as follows: Intrinsic clearance in mouse liver microsome at 1 to […] up to 40 mins. It counts as ADME. To be noted: liver microsomes, dose 1-2.5 µM, read-out: CLH.
A short description of data set [5]: Intrinsic clearance in human liver microsome at 1 to […] up to 40 mins. Format: ADME. To be noted: liver microsomes, dose 1-2.5 µM, read-out: CLH.
The nature of data set [6]: Apparent permeability across apical to basolateral side in vinblastine-treated human Caco2 cells at 1 uM after 180 mins by HPLC or UHPLC-MS/MS analysis. Format: ADME. To be noted: Caco-2. Put shortly:
as §1

Data set [7] in a line: Clearance in Wistar rat plasma at 3 mg/kg, iv up to 5 hrs by HPLC-MS/MS analysis. It counts as ADME, organism-based.
The nature of data set [8]: Half life in Wistar rat plasma at 3 mg/kg, iv up to 5 hrs by HPLC-MS/MS analysis. Format: ADME, organism-based.
A short description of data set [9]: AUC (0 to 5 hrs) in Wistar rat brain at 3 mg/kg, po up to 5 hrs by HPLC-MS/MS analysis. Format: ADME, organism-based. On the set-up: route oral, dose 3 mg/kg, time <=5.
The nature of data set [10]: Tmax in Wistar rat plasma at 3 mg/kg, po up to 5 hrs by HPLC-MS/MS analysis. It counts as ADME, organism-based.
Data set [11] can be described thus: AUC (0 to 5 hrs) in Wistar rat plasma at 3 mg/kg, iv up to 5 hrs by HPLC-MS/MS analysis. The arrangement: route intravenous, dose 3 mg/kg, time <=5. It counts as ADME, organism-based.
A short description of data set [12]: Cmax in Wistar rat brain at 3 mg/kg, po up to 5 hrs by HPLC-MS/MS analysis. It counts as ADME, organism-based. The arrangement: route oral, dose 3 mg/kg, time <=5.
Data set [13] is described as follows: Cmax in Wistar rat plasma at 3 mg/kg, po up to 5 hrs by HPLC-MS/MS analysis. Format: ADME, organism-based. The arrangement: route oral, dose 3 mg/kg, time <=5.
Data set [14] can be described thus: Tmax in Wistar rat brain at 3 mg/kg, po up to 5 hrs by HPLC-MS/MS analysis. It counts as ADME, organism-based.
A short description of data set [15]: AUC (0 to 5 hrs) in Wistar rat plasma at 3 mg/kg, po up to 5 hrs by HPLC-MS/MS analysis. Format: ADME, organism-based. On the set-up: route oral, dose 3 mg/kg, time <=5.
Data set [16] can be described thus: Volume of distribution in Wistar rat plasma at 3 mg/kg, iv up to 5 hrs by HPLC-MS/MS analysis. Format: ADME, organism-based.

In the case of `CCC(=O)c1cc(-c2ccc(S(N)(=O)=O)cc2)n(-c2ccc(Cl)cc2)n1`, in data set [1], the log partition coefficient (logP) was 3.8. Besides, the microsomal CLint at […] in data set [2] is 20 µL/min/mg; in [4], 16 µL/min/mg; in [5], 18 µL/min/mg. In addition, the apical-to-basolateral permeability (Papp A→B) at 3 h, 10 µM in [3] was found to be 20 ×10⁻⁶ cm/s.
Turning to `CCC(=O)c1cc(-c2ccc(Cl)cc2)n(-c2ccc(S(N)(=O)=O)cc2)c1C`, the logP in [1] amounted to 4.7. The microsomal CLint at […] in [2] is 10 µL/min/mg; in [4] it was 26 µL/min/mg; in data set [5], 3 µL/min/mg. Also, the apparent permeability from apical to basolateral (Papp A→B) at 3 h, 1 µM in data set [6] was 9 ×10⁻⁶ cm/s.
Turning to `NS(=O)(=O)c1ccc(-c2cc(C(=O)N3CC4CC4C3)nn2-c2ccc(Cl)cc2)cc1` (stereo not given), the logP in data set [1] turned out to be 3.1. Further, the results for the microsomal CLint at […] in data set [2], in data set [4] and in data set [5] were 10 µL/min/mg, 5 µL/min/mg and 4 µL/min/mg, respectively. The compound further returned a clearance in data set [7] of 14.1 mL/min/kg. The apparent permeability from apical to basolateral (Papp A→B) at 3 h, 10 µM in data set [3] was 18 ×10⁻⁶ cm/s. Also, in data set [8], the half-life is 0.97 h. Further, the AUC(0-t) was determined as 158 ng·h/mL in data set [9], 3490 ng·h/mL in [11] and 134 ng·h/mL in data set [15]. The Tmax in data set [10] and in [14] was 2 h each time. Moreover, the Cmax was determined as 36.8 ng/mL in data set [12] and 31.6 ng/mL in [13]. The Vd in data set [16] is 1.17 L/kg.

Broadly, the logP is the decadic logarithm of the partition coefficient of the neutral form, usually between octanol and water. High values mean a more lipophilic compound, low ones a more hydrophilic compound. The Papp A→B is how fast a substance crosses the layer from the apical side. What is called clearance is a measure of how efficiently the substance is removed, as volume per time. Read a low clearance as inefficient removal. The half-life is the time needed for the level to fall by half in the phase considered. Low values mean fast loss, high ones slow loss. Broadly, the AUC(0-t) is exposure summed from dosing to a finite time, without extrapolation to infinity. What is called Tmax is the time from dosing to the highest level. The Cmax is the peak of the concentration-time curve. What is called Vd is a proportionality between amount in the body and measured concentration, not a real space.
